The test system of data set [1] is Norovirus. Kind of data set: Antiviral activity against Norovirus infected in human HG23 cells assessed as inhibition of viral replication after 24 hrs by qRT-PCR. To be noted: HG23, 24 h, read-out: ED50 (the source's name). Type of data set: functional. In outline: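 HG23 cells (harbouring NV replicon), one day old and 80–90% confluent, exposed to each compound over 0 (mock-DMSO) to 20 μM. NV genome levels measured by qRT-PCR; ED50 for genome level taken at 24 hr post-treatment.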
Background: In qPCR the cycle at which signal appears reflects the starting amount.

Data set [2] can be described thus: Cytotoxicity against human HG23 cells after 48 hrs. The data set is classed as cell-based. To be noted: read-out: TD50. In outline:
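HG23 cells (Norwalk virus replicon-harboring) exposed to each compound at 0 (mock-DMSO) to 320 μM for 48 hr; viability read with a cell cytotoxicity assay kit; median toxic dose (TD50) calculated.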

On to `O=C1NCCN1Cc1cccc(Oc2ccccc2)c1`, for which the EC50 in data set [1] was 8 µM. Moreover, in data set [2], the CC50 at 48 h stood at 95 µM.

With `CC(C)(C)OC(=O)CN1CCN(Cc2cccc(Oc3ccccc3)c2)C1=O`, the EC50 in data set [1] came to 12 µM. The CC50 at 48 h in data set [2] amounted to 55 µM.

As to `O=C(O)CN1CCN(Cc2cccc(Oc3ccccc3)c2)C1=O`, the EC50 in data set [1] was above 20 µM.

Turning to `O=C1N(CCN2CCOCC2)CCN1Cc1cccc(Oc2ccccc2)c1`, the EC50 in data set [1] is 16 µM. In addition, the CC50 at 48 h in data set [2] was 120 µM.

On to `O=C1N(CCN2CCN(CCN3CCN(Cc4cccc(Oc5ccccc5)c4)C3=O)CC2)CCN1Cc1cccc(Oc2ccccc2)c1`, for which the EC50 in data set [1] came to 0.5 µM. Besides, the CC50 at 48 h in data set [2] came to 2.5 µM.

As to `O=S1(=O)NCCCN1Cc1cccc(Oc2ccccc2)c1`, the EC50 in data set [1] is above 20 µM.

On to `O=C1NCCCN1Cc1cccc(Oc2ccccc2)c1`, for which the EC50 in data set [1] is above 20 µM.

Consider `CC(C)(O)c1cn(Cc2cccc(Oc3ccccc3)c2)nn1`, for which the EC50 in data set [1] is above 20 µM.

In the case of `CCCCc1cn(Cc2cccc(Oc3ccccc3)c2)nn1`, the EC50 in data set [1] was 6 µM. Besides, the CC50 at 48 h in data set [2] is 40 µM.

Turning to `O=C(O)CCCc1cn(Cc2cccc(Oc3ccccc3)c2)nn1`, the EC50 in data set [1] was above 20 µM.

Take `C[Si](C)(C)c1cn(Cc2cccc(Oc3ccccc3)c2)nn1`: the EC50 in data set [1] was determined as 7 µM. For the same molecule, in data set [2], the CC50 at 48 h stood at 30 µM.

Regarding `c1ccc(Oc2cccc(Cn3ccnn3)c2)cc1`, in data set [1], the EC50 was found to be 10 µM. Besides, in data set [2], the CC50 at 48 h worked out at 100 µM.

Take `c1ccc(Oc2cccc(Cc3nn[nH]n3)c2)cc1`: the EC50 in data set [1] was above 20 µM.

As to `Cn1nnc(Cc2cccc(Oc3ccccc3)c2)n1`, in data set [1], the EC50 was above 20 µM.

Consider `c1ccc(Oc2cccc(Cn3ccnc3)c2)cc1`, for which the EC50 in data set [1] stood at 8 µM. Also, in data set [2], the CC50 at 48 h came to 35 µM.

`O=C1CN(Cc2cccc(Oc3ccccc3)c2)S(=O)(=O)N1`: the EC50 in data set [1] is above 20 µM.

The record behind these values is ChEMBL document CHEMBL1828499, “Design and synthesis of inhibitors of noroviruses by scaffold hopping” (Bioorg Med Chem, 2011).
